Laboratory results reported in ChEMBL document CHEMBL1143831, “Small molecule inhibitors of aggregation indicate that amyloid beta oligomerization and fibrillization pathways are independent and distinct” (J Biol Chem, 2007).
Structures can show the parent of a compound that is named as a salt. The source made the active and inactive calls. The rule behind the calls is not given here.

What was measured:
[1] = Inhibition of synthetic amyloid beta42 oligomer formation by Western blot
In short: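 Aβ42 (NaOH stock, 45 µM final) incubated in PBS pH 7.4, 0.02% sodium azide at room temperature without stirring for 5 days, with compound at 300 µM in DMSO; vehicle controls at 1% DMSO. Aliquots were mixed 1:1 with 2x SDS sample buffer, boiled 5 min, and run on 4-20% Tris-HCl gels. The gels were transferred to nitrocellulose and probed with A11 anti-oligomer antibody, with 6E10 also used.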

[2] = Inhibition of synthetic amyloid beta-42 oligomerization by ELISA
[3] = Inhibition of synthetic amyloid beta42 fibrillation at 300 uM by ThT fluorescence analysis relative to control
In short: (§1)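 Aβ42 (45 µM final) from 2 mM NaOH stock, sonicated, diluted into 10 mM HEPES, 100 mM NaCl, 0.02% sodium azide, pH 7.4; stirred at room temperature 4 days with compound in DMSO (controls 1% DMSO). Aliquot mixed with 3 µM ThT; ex 442 nm, em 482 nm; corrected with parallel protein-free reactions; triplicate, % of control.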

[4] = Inhibition of synthetic amyloid beta-42 fibrillation at 300 uM by light scattering analysis relative to control
In short: (§2)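 Aβ42 (45 µM final) from 2 mM NaOH stock, diluted into 10 mM HEPES, 100 mM NaCl, 0.02% sodium azide, pH 7.4; stirred at room temperature 4 days with compound in DMSO (controls 1% DMSO). Turbidity at 400 nm, corrected by the 400 nm reading of supernatant after 14,000 rpm, 30 min centrifugation; triplicate, relative to control.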

[5] = Inhibition of synthetic amyloid beta-42 fibrillation at 30 uM by ThT fluorescence analysis relative to control; in short: as §1
[6] = Inhibition of synthetic amyloid beta-42 fibrillation at 30 uM by light scattering analysis relative to control; in short: as §2

Row | Compound | Activity [1] | IC50 [2] [µM] | also measured
1 | COc1cccc(C=O)c1O | inactive | 6.15 | –
2 | CCN(CC)c1ccc2c(-c3ccccc3C(C)=O)c3ccc(=[N+](CC)CC)cc-3oc2c1 | – | 310 | –
3 | COc1ccc2nc3cc(Cl)ccc3c(NC(C)CCCN(CCCl)CCCl)c2c1 (stereo not given) | – | 2050 | –
4 | O=C1C=Cc2ccccc2C1=O [1,2-NAPHTHOQUINONE] | inactive | 11.5 | –
5 | O=C(c1ccccc1O)c1ccccc1O [2,2'-DIHYDROXYBENZPHENONE] | – | 244 | –
6 | CNc1ccc2nc3ccc(N)cc3[s+]c2c1 [AZURE C] | inactive | 0.09 | –
7 | CCN(CCO)c1ccc(/N=N/c2sc3cc(OC)ccc3[n+]2C)cc1 [BASIC BLUE 41] | inactive | 0.12 | –
8 | COc1cc(-c2ccc(/N=N/c3ccc4c(S(=O)(=O)O)cc(S(=O)(=O)O)c(N)c4c3O)c(OC)c2)ccc1/N=N/c1ccc2c(S(=O)(=O)O)cc(S(=O)(=O)O)c(N)c2c1O [CHICAGO SKY BLUE SODIUM] | inactive | 2.58 | –
9 | Nc1c(/N=N/c2ccc(-c3ccc(/N=N/c4cc(S(=O)(=O)O)c5ccccc5c4N)cc3)cc2)cc(S(=O)(=O)O)c2ccccc12 [CONGO RED] | inactive | 10 | –
10 | COc1cc(/C=C/C(=O)CC(=O)/C=C/c2ccc(O)c(OC)c2)ccc1O [CURCUMIN] | – | 361 | –
11 | COc1cccc2c1C(=O)c1c(O)c3c(c(O)c1C2=O)C[C@@](O)(C(C)=O)C[C@@H]3O[C@H]1C[C@H](N)[C@H](O)[C@H](C)O1 [DAUNORUBICIN HYDROCHLORIDE] | inactive | 7.48 | –
12 | O=C(O)c1ccccc1-c1c2cc(Br)c(=O)c(Br)c-2oc2c(Br)c(O)c(Br)cc12 [EOSIN Y SODIUM] | – | 2790 | –
13 | COc1ccc2c(c1)c(CC(=O)O)c(C)n2C(=O)c1ccc(Cl)cc1 [INDOMETHACIN] | – | 958 | –
14 | O=C1C=CC(=O)c2c(O)cccc21 [JUGLONE] | Active | 67.6 | –
15 | O=c1cc2oc3cc(O)c(-c4ccc(O)cc4O)cc3nc-2cc1-c1ccc(O)cc1O [LACMOID] | inactive | 25.5 | –
16 | C=C1c2c(Cl)ccc(O)c2C(=O)C2=C(O)[C@]3(O)C(=O)C(C(N)=O)=C(O)[C@@H](N(C)C)[C@@H]3[C@@H](O)[C@H]12.O=C(O)c1cc(S(=O)(=O)O)ccc1O [MECLOCYCLINE SULFOSALICYLATE] | inactive | 0.25 | –
17 | O=c1c(O)c(-c2cc(O)c(O)c(O)c2)oc2cc(O)cc(O)c12 [MYRICETIN] | Active | 107 | –
18 | Cc1ccc2ccc3ccc(C)nc3c2n1 [NEOCUPROINE] | inactive | 17.4 | –
19 | CC(Cc1ccc(O)c(O)c1)C(C)Cc1ccc(O)c(O)c1 (stereo not given) [NORDIHYDROGUAIARETIC ACID] | inactive | 14.5 | –
20 | OCCN1CCN(CCCN2c3ccccc3Sc3ccc(Cl)cc32)CC1 [PERPHENAZINE] | – | 26.1 | –
21 | O=S1(=O)OC(c2ccc(O)cc2)(c2ccc(O)cc2)c2ccccc21 [PHENOLSULFONPHTHALEIN] | – | 426 | –
22 | CO[C@H]1/C=C/O[C@@]2(C)Oc3c(C)c(O)c4c(O)c(cc(O)c4c3C2=O)NC(=O)/C(C)=C\C=C\[C@H](C)[C@H](O)[C@@H](C)[C@@H](O)[C@@H](C)[C@H](OC(C)=O)[C@@H]1C [RIFAMYCIN] | inactive | 31.6 | –
23 | CN(C)[C@@H]1C(O)=C(C(=O)NCN2CCCC2)C(=O)[C@@]2(O)C(O)=C3C(=O)c4c(O)cccc4[C@@](C)(O)[C@H]3C[C@@H]12 [ROLITETRACYCLINE] | inactive | 1.87 | –
24 | C1CCSC1 [TETRAHYDROTHIOPHENE] | Active | 122 | –
25 | CETRIMIDE [listing 1 of 2 here] | – | 15.9 | –
26 | CETRIMIDE [listing 2 of 2 here] | inactive | – | inhibition [3]: 0.7%; Activity [4]: inactive; inhibition [5]: 112%
27 | N,N,N-trimethylhexadecan-1-aminium bromide | inactive | – | inhibition [3]: 0.5%; Activity [4]: inactive; Activity [6]: Active; inhibition [5]: 9.8%
